Data: ChEMBL document CHEMBL4732057, “Design, synthesis and biological evaluation of second-generation benzoylpiperidine derivatives as reversible monoacylglycerol lipase (MAGL) inhibitors” (Eur J Med Chem, 2021)
Activity calls are given as the source filed them. The calls are words filed in the database; no cut-off is given here.

What was measured:
[1] = target: T1, Lysophosphatidylserine lipase ABHD12 (Mus musculus) (UniProt Q99LR1); assay: Inhibition of ABHD12 in mouse brain membrane up to 30 uM preincubated for 25 mins followed by TAMRA-FP labeling addition and measured after 5 mins by competitive ABPP based analysis; type: cell membranes; details: dose microM <=30, time 30.0 min
T1 sequence (whole entry): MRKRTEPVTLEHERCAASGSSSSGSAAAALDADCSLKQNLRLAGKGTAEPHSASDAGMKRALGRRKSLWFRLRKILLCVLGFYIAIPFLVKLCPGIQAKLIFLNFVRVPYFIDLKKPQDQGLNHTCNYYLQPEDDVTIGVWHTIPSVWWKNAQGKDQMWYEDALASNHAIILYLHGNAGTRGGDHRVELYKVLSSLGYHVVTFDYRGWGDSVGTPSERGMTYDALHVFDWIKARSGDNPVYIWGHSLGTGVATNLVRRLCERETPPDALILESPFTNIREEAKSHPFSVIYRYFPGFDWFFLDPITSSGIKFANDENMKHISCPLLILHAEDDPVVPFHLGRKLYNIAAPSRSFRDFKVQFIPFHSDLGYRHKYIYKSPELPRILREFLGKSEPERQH
Procedure, shortened: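 Mouse brain membranes, 4 mg/mL in PBS, preincubated 25 min at 25 °C with compound at 10 µM or a range of concentrations. Labelled 5 min with TAMRA-FP at 125 nM final. Proteins resolved on 11% SDS-PAGE and scanned for fluorescence.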

Monoglyceride lipase = target: T2, Monoglyceride lipase (Homo sapiens, UniProt Q99685); assay: Inhibition of human recombinant MAGL using 4-nitrophenylacetate as substrate incubated for 30 mins by microplate reader assay
T2 sequence (Q99685 whole entry): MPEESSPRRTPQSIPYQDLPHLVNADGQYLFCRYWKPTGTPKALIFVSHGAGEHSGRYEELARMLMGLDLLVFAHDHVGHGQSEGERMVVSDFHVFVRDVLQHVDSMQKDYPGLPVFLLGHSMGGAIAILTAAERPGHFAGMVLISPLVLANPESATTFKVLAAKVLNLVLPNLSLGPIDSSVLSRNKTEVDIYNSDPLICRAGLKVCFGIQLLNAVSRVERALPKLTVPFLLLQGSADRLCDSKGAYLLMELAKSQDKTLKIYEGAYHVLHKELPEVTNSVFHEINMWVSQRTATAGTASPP
Procedure, shortened: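 Human recombinant MAGL, 11 ng/well, in 10 mM Tris pH 7.2 with 1 mM EDTA and 0.1 mg/mL BSA, at room temperature. 4-NPA 133.3 µM stock added; enzyme added last. Absorbance at 405 nm after 30 min, minus a no-enzyme blank for each concentration. Sigmoidal fit; duplicates of three independent experiments.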

[2] = target: T3, Lysophosphatidylserine lipase ABHD12 (Homo sapiens, UniProt Q8N2K0); assay: Inhibition of human ABHD12 expressed in HEK293 cells using [3H]2-OG as substrate preincubated for 30 mins followed by substrate addition and measured after 5 mins by liquid scintillation spectroscopy; type: cell-based
T3 sequence (Q8N2K0 whole entry): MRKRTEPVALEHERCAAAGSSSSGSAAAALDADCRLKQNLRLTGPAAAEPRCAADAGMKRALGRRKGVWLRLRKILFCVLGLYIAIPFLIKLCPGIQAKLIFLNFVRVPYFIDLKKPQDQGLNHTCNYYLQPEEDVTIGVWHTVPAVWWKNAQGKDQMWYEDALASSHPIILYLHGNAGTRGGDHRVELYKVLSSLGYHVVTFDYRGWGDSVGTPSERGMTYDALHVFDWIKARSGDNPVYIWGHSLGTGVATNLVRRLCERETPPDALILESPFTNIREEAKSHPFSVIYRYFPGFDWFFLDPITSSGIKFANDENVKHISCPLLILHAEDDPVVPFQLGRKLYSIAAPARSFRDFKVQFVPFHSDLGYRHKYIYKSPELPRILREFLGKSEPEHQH
Procedure, shortened: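 Homogenate (40 µg) of HEK293 cells stably transfected with human ABHD6 or ABHD12, preincubated with compound 30 min at 37 °C in […], 0.1% BSA, pH 7.6. 2-OG 10 µM added for 5 min at 37 °C. Stopped with CHCl3:MeOH; aqueous tritium counted; blanks and nontransfected HEK293 hydrolysis subtracted. Screening at 10 µM.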

SK-OV-3 = assay: Antiproliferative activity against human SKOV3 cells as reduction in cell growth measured after 96 hrs by Celltiter-glo luminescent assay; type: functional, cell-based; details: SK-OV-3, 96 h
Procedure, shortened: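 Cell lines kept at 37 °C, 5% CO2; 5 × 10^2 cells per well, compound added the day after seeding at 200 to 0.02 µM. Viability read after 96 h by CellTiter-Glo luminescence. IC50 from logistic dose-response curves, in triplicate; error bars are SD.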

Cannabinoid receptor 2 = Cannabinoid receptor 2 (Homo sapiens, UniProt P34972); assay: Displacement of [3H]CP55940 from human CB2 receptor incubated for 90 mins by radioligand binding assay
Sequence of Cannabinoid receptor 2 (P34972 whole entry): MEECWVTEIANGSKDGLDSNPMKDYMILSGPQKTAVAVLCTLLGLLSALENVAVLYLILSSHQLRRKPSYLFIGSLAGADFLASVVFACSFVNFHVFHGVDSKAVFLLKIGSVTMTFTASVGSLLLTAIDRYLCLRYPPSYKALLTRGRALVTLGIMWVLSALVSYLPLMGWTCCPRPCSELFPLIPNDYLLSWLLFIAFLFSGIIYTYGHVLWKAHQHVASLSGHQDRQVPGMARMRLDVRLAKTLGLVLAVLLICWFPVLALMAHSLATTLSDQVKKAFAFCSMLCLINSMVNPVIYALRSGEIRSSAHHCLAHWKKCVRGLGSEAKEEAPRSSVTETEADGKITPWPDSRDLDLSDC
Procedure, shortened: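 Membranes expressing hCB1 or hCB2 in 50 mM Tris-HCl, 2.5 mM EDTA, 5 mM MgCl2, 0.5% BSA, pH 7.4, incubated with compound and 0.5 nM [3H]CP55,940 for 90 min at 30 °C. Nonspecific binding with 10 µM […]; filtered and counted. Screening at 10 µM; two experiments in triplicate.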

[3] = Antiproliferative activity against human PDAC-3 cells assessed as inhibition of cell growth incubated for 72 hrs by SRB assay; type: functional, cell-based; details: PDAC-3, 72 h
Procedure, shortened: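 Primary patient-derived PDAC-3 cells, cultured under 20 passages in RPMI-1640 with 10% NBCS. Compounds dissolved in DMSO and tested at 8 concentrations, 156.25 to 20 000 nM. Growth read by sulforhodamine-B assay.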

| SMILES | inhibition [1] | IC50 (Monoglyceride lipase) [µM] | IC50 [2] [µM] | IC50 (SK-OV-3) [µM] | IC50 (Cannabinoid receptor 2) [µM] | IC50 [3] [µM] |
| --- | --- | --- | --- | --- | --- | --- |
| O=C(c1ccc(Sc2ccccc2)cc1)C1CCN(C(=O)c2cc(O)c(F)cc2F)CC1 | inactive | 0.018 | > 10 | 11 | > 10 | 14.6 |
| O=C(c1ccc(Cc2ccccc2)cc1)C1CCN(C(=O)c2cc(O)c(F)cc2F)CC1 | inactive | 0.036 | > 10 | 12 | > 10 | 12 |
| O=C(c1ccc(Cc2ccccc2)cc1)C1CCN(C(=O)c2cc(O)ccc2F)CC1 | inactive | 0.049 | > 10 | 8 | > 10 | 12.5 |
| O=C(c1ccc(Sc2ccccc2)cc1)C1CCN(C(=O)c2cc(O)ccc2F)CC1 | inactive | 0.03 | > 10 | 4.6 | > 10 | 9.28 |
